Measurements published in ChEMBL document CHEMBL4038284, “Synthesis of novel quinoline-based 4,5-dihydro-1H-pyrazoles as potential anticancer, antifungal, antibacterial and antiprotozoal agents” (Eur J Med Chem, 2017).
≈ marks a conversion by molar mass, not a printed value.

Key:
Cryptococcus neoformans [1] = experiment: Growth inhibition of Cryptococcus neoformans ATCC 32264 at 250 ug/ml incubated for 48 hrs under dark condition by broth microdilution method relative to control; type: functional; settings: ATCC 32264, 48 h, read-out: GI
Procedure, shortened: (§1)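 CLSI M27-A3 broth microdilution in RPMI-1640, DMSO ≤1%. Inoculum 1-5 × 10^3 CFU/mL. Incubated 48 h at 30 °C, dark. % inhibition = 100 − (OD405 test − sterility control)/(OD405 growth control − sterility control), with growth and sterility control wells. Triplicate.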

Cryptococcus neoformans [2] = experiment: Antifungal activity against Cryptococcus neoformans ATCC 32264 incubated for 48 hrs under dark condition by broth microdilution method; type: functional; settings: ATCC 32264, 48 h
Procedure, shortened: (§2)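 CLSI M27-A3 broth microdilution in RPMI-1640, DMSO ≤1%, compounds at 250-0.98 µg/mL final. Inoculum 1-5 × 10^3 CFU/mL. Incubated 48 h at 30 °C in a moist dark chamber, read at OD405. MIC80 and MIC50 taken from % inhibition dose-response curves (mean ± SEM, triplicate). Amphotericin B was the positive control.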

Cryptococcus neoformans [3] = experiment: Growth inhibition of Cryptococcus neoformans ATCC 32264 at 31.25 ug/ml incubated for 48 hrs under dark condition by broth microdilution method relative to control; type: functional; settings: ATCC 32264, 48 h, read-out: GI; procedure, shortened: as §1
U-937 = experiment: Cytotoxicity against human U937 cells after 72 hrs by MTT assay; type: cell-based; settings: u-937, 72 h
Procedure, shortened: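 Exponentially growing U-937 at 1 × 10^5 cells/mL in RPMI-1640 with 10% FBS were exposed to 200, 50, 12.5 and 3.125 µg/mL for 72 h at 37 °C, 5% CO2. MTT for 3 h, stopped with isopropanol/SDS, formazan read at 570 nm, blank-corrected. LC50 by Probit from % viability against untreated cells. Triplicate, at least two independent experiments.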

Staphylococcus aureus [4] = experiment: Antibacterial activity against vancomycin-intermediate Staphylococcus aureus after 24 hrs by resazurin dye based microdilution assay; type: functional
Procedure, shortened: (§3)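 MIC taken as the lowest concentration giving visible inhibition and/or by resazurin (1 mg/mL). Gentamicin was the control. Run in duplicate, repeated at least three times.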

Candida albicans [5] = experiment: Growth inhibition of Candida albicans ATCC 10231 at 62.5 ug/ml incubated for 48 hrs under dark condition by broth microdilution method relative to control; type: functional; settings: ATCC 10231, 48 h, read-out: GI; procedure, shortened: as §1
Cryptococcus neoformans [6] = experiment: Growth inhibition of Cryptococcus neoformans ATCC 32264 at 125 ug/ml incubated for 48 hrs under dark condition by broth microdilution method relative to control; type: functional; settings: ATCC 32264, 48 h, read-out: GI; procedure, shortened: as §1
Candida albicans [7] = experiment: Growth inhibition of Candida albicans ATCC 10231 at 15.62 ug/ml incubated for 48 hrs under dark condition by broth microdilution method relative to control; type: functional; settings: ATCC 10231, 48 h, read-out: GI; procedure, shortened: as §1
Cryptococcus neoformans [8] = experiment: Growth inhibition of Cryptococcus neoformans ATCC 32264 at 62.5 ug/ml incubated for 48 hrs under dark condition by broth microdilution method relative to control; type: functional; settings: ATCC 32264, 48 h, read-out: GI; procedure, shortened: as §1
Candida albicans [9] = experiment: Growth inhibition of Candida albicans ATCC 10231 at 125 ug/ml incubated for 48 hrs under dark condition by broth microdilution method relative to control; type: functional; settings: ATCC 10231, 48 h, read-out: GI; procedure, shortened: as §1
Klebsiella pneumoniae [10] = experiment: Antibacterial activity against ESBL positive Klebsiella pneumoniae ATCC 700603 after 24 hrs by resazurin dye based microdilution assay; type: functional; settings: Klebsiella pneumoniae, 700603, 24 h; procedure, shortened: as §3
Leishmania panamensis = experiment: Antileshmanial activity against EpiR/GFP fused Leishmania panamensis MHOM/CO/87/UA140 intracellular amastigotes infected in human […] cells after 72 hrs by flow cytometric method; type: functional, cell-based; settings: MHOM/CO/87/UA140, 72 h
Procedure, shortened: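 PMA-treated U-937 cells (3 × 10^5 cells/mL) infected with stationary-phase GFP L. panamensis promastigotes (15:1), 3 h at 34 °C, then washed. After 24 h, compounds added at 50, 12.5, 3.125 and 0.78 µg/mL for 72 h at 37 °C. EC50 by Probit; triplicate, two experiments.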

Staphylococcus aureus [11] = experiment: Antibacterial activity against methicillin-resistant Staphylococcus aureus ATCC 43300 after 24 hrs by resazurin dye based microdilution assay; type: functional; settings: ATCC 43300, 24 h
Procedure, shortened: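 Broth microdilution in Mueller Hinton broth, inoculum 5 × 10^5 – 8 × 10^5. Compound stocks diluted in MHB with 5% DMSO and 0.1% Tween 80. Incubation 24 h at 35-37 °C. MIC is the lowest concentration with visible growth inhibition and/or by resazurin (1 mg/mL) read-out. Gentamicin as control. Run in duplicate, replicated at least three times.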

Candida albicans [12] = experiment: Growth inhibition of Candida albicans ATCC 10231 at 7.8 ug/ml incubated for 48 hrs under dark condition by broth microdilution method relative to control; type: functional; settings: ATCC 10231, 48 h, read-out: GI; procedure, shortened: as §1
Pseudomonas aeruginosa = experiment: Antibacterial activity against Pseudomonas aeruginosa ATCC 27853 after 24 hrs by resazurin dye based microdilution assay; type: functional; settings: ATCC 27853, 24 h; procedure, shortened: as §3
Trypanosoma cruzi = experiment: Antitrypanosomal activity against Trypanosoma cruzi Tulahuen intracellular amastigote harboring LacZ infected in human U937 cells after 72 hrs by CPRG/Nonidet reagent based spectrophotometric method; type: functional, cell-based; settings: U-937, 72 h
Procedure, shortened: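 U-937 cells at 2.5 × 10^5 cells/mL in RPMI-1640 with 10% serum and 0.1 µg/mL PMA were infected with β-galactosidase-transfected Tulahuen epimastigotes at 5 parasites per cell. Infected cells were exposed to 50, 12.5, 3.125 and 0.78 µg/mL for 72 h. CPRG (100 uM) and 0.1% Nonidet P-40 were added for 3 h, read at 570 nm. EC50 by Probit. Triplicate, at least two experiments; benznidazole as reference.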

Staphylococcus aureus [13] = experiment: Antibacterial activity against methicillin-sensitive Staphylococcus aureus ATCC 25923 after 24 hrs by resazurin dye based microdilution assay; type: functional; settings: ATCC 25923, 24 h; procedure, shortened: as §3
Cryptococcus neoformans [14] = experiment: Growth inhibition of Cryptococcus neoformans ATCC 32264 at 15.62 ug/ml incubated for 48 hrs under dark condition by broth microdilution method relative to control; type: functional; settings: ATCC 32264, 48 h, read-out: GI; procedure, shortened: as §1
Candida albicans [15] = experiment: Growth inhibition of Candida albicans ATCC 10231 at 31.25 ug/ml incubated for 48 hrs under dark condition by broth microdilution method relative to control; type: functional; settings: ATCC 10231, 48 h, read-out: GI; procedure, shortened: as §1
Cryptococcus neoformans [16] = experiment: Growth inhibition of Cryptococcus neoformans ATCC 32264 at 3.4 ug/ml incubated for 48 hrs under dark condition by broth microdilution method relative to control; type: functional; settings: ATCC 32264, 48 h, read-out: GI
Candida albicans [17] = experiment: Growth inhibition of Candida albicans ATCC 10231 at 250 ug/ml incubated for 48 hrs under dark condition by broth microdilution method relative to control; type: functional; settings: ATCC 10231, 48 h, read-out: GI; procedure, shortened: as §1
Candida albicans [18] = experiment: Growth inhibition of Candida albicans ATCC 10231 at 3.4 ug/ml incubated for 48 hrs under dark condition by broth microdilution method relative to control; type: functional; settings: ATCC 10231, 48 h, read-out: GI
Plasmodium falciparum = experiment: Antiplasmodial activity against chloroquine-sensitive Plasmodium falciparum 3D7 assessed as reduction in parasitic LDH activity after 48 hrs by Malstat reagent based […] method; type: functional; settings: 3D7, 48 h
Procedure, shortened: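 Unsynchronized P. falciparum 3D7 at 0.5% parasitemia and 1% hematocrit in RPMI with 3% Albumax II. Exposed to 100, 25, 6.25 and 1.56 µg/mL for 48 h at 37 °C under 90% N2/5% CO2/5% O2. After three freeze-thaw cycles, LDH measured with Malstat and NBT/PES, 1 h in the dark, read at 650 nm. IC50 by Probit; triplicate, ≥2 experiments.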

Klebsiella pneumoniae [19] = experiment: Antibacterial activity against carbapenemase positive Klebsiella pneumoniae BAA 1705 after 24 hrs by resazurin dye based microdilution assay; type: functional; settings: BAA 1705, 24 h; procedure, shortened: as §3
Candida albicans [20] = experiment: Antifungal activity against Candida albicans ATCC 10231 incubated for 48 hrs under dark condition by broth microdilution method; type: functional; settings: ATCC 10231, 48 h; procedure, shortened: as §2
Cryptococcus neoformans [21] = experiment: Growth inhibition of Cryptococcus neoformans ATCC 32264 at 7.8 ug/ml incubated for 48 hrs under dark condition by broth microdilution method relative to control; type: functional; settings: ATCC 32264, 48 h, read-out: GI; procedure, shortened: as §1
Escherichia coli = experiment: Antibacterial activity against Escherichia coli ATCC 25922 after 24 hrs by resazurin dye based microdilution assay; type: functional; settings: ATCC 25922, 24 h; procedure, shortened: as §3
Neisseria gonorrhoeae = experiment: Antibacterial activity against beta lactamase positive Neisseria gonorrhoeae ATCC 31426 by oxidase test; type: functional
Procedure, shortened: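 Agar dilution MIC on GC agar with 1% isovitalex containing increasing compound concentrations. Plates inoculated with about 1×10^4 CFU (5 µL). MIC is the lowest concentration that inhibited growth, with growth confirmed by oxidase test. Run in duplicate, repeated at least three times.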

Compound | inhibition of growth at 250 µg/mL (Cryptococcus neoformans [1]) | MIC50 (Cryptococcus neoformans [2]) | MIC80 (Cryptococcus neoformans [2]) | inhibition of growth at 31.25 µg/mL (Cryptococcus neoformans [3]) | LC50 (U-937) | MIC (Staphylococcus aureus [4]) | inhibition of growth at 62.5 µg/mL (Candida albicans [5]) | inhibition of growth at 125 µg/mL (Cryptococcus neoformans [6]) | inhibition of growth at 15.62 µg/mL (Candida albicans [7]) | inhibition of growth at 62.5 µg/mL (Cryptococcus neoformans [8]) | inhibition of growth at 125 µg/mL (Candida albicans [9]) | MIC (Klebsiella pneumoniae [10]) | EC50 (Leishmania panamensis) | MIC (Staphylococcus aureus [11]) | inhibition of growth at 7.8 µg/mL (Candida albicans [12]) | MIC (Pseudomonas aeruginosa) | EC50 (Trypanosoma cruzi) | MIC (Staphylococcus aureus [13]) | inhibition of growth at 15.62 µg/mL (Cryptococcus neoformans [14]) | inhibition of growth at 31.25 µg/mL (Candida albicans [15]) | also measured
Clc1ccc2c(Nc3cccc(C4CC(c5ccccc5)=NN4c4ccccc4)c3)ccnc2c1 (stereo not given) | 52.3% | 250 µg/mL (≈ 526 µM) | ≥ 250 µg/mL | 20.4% | > 200 µg/mL | > 1000 µg/mL | 20.1% | 26.5% | 8.69% | 20.5% | 32.4% | > 1000 µg/mL | 22.7 µg/mL (≈ 47.7 µM) | > 1000 µg/mL | 5.03% | > 1000 µg/mL | 39.2 µg/mL (≈ 82.5 µM) | > 1000 µg/mL | 18.4% | 11% | inhibition of growth at 3.4 µg/mL (Cryptococcus neoformans [16]): 9.75%; inhibition of growth at 250 µg/mL (Candida albicans [17]): 53%; inhibition of growth at 3.4 µg/mL (Candida albicans [18]): 3.1%; EC50 (Plasmodium falciparum): 13.4 µg/mL (≈ 28.1 µM); MIC (Klebsiella pneumoniae [19]): > 1000 µg/mL; MIC50 (Candida albicans [20]): 250 µg/mL (≈ 526 µM); MIC80 (Candida albicans [20]): ≥ 250 µg/mL; inhibition of growth at 7.8 µg/mL (Cryptococcus neoformans [21]): 13.6%; MIC (Escherichia coli): > 1000 µg/mL; MIC (Neisseria gonorrhoeae): > 1000 µg/mL
Clc1ccc(N2N=C(c3ccccc3)CC2c2cccc(Nc3ccnc4cc(Cl)ccc34)c2)cc1 (stereo not given) | 61% | 250 µg/mL (≈ 491 µM) | ≥ 250 µg/mL | 5.92% | > 200 µg/mL | > 1000 µg/mL | 10.9% | 46% | 8.78% | 13.8% | 18.9% | > 1000 µg/mL | 15.7 µg/mL (≈ 30.8 µM) | > 1000 µg/mL | 4.82% | > 1000 µg/mL | 15.1 µg/mL (≈ 29.7 µM) | > 1000 µg/mL | 0% | 10.5% | inhibition of growth at 3.4 µg/mL (Cryptococcus neoformans [16]): 0%; inhibition of growth at 250 µg/mL (Candida albicans [17]): 26.9%; inhibition of growth at 3.4 µg/mL (Candida albicans [18]): 2.71%; EC50 (Plasmodium falciparum): 10.3 µg/mL (≈ 20.1 µM); MIC (Klebsiella pneumoniae [19]): > 1000 µg/mL; MIC50 (Candida albicans [20]): ≥ 250 µg/mL; MIC80 (Candida albicans [20]): ≥ 250 µg/mL; inhibition of growth at 7.8 µg/mL (Cryptococcus neoformans [21]): 0%; MIC (Escherichia coli): > 1000 µg/mL; MIC (Neisseria gonorrhoeae): > 1000 µg/mL
